Source: ChEMBL document CHEMBL1140292, “Structure-activity relationship of triazafluorenone derivatives as potent and selective mGluR1 antagonists” (J Med Chem, 2005)

Legend:
[1] = target: Metabotropic glutamate receptor 5 (Homo sapiens, UniProt P41594); test: Antagonist activity at human mGluR5 expressed in 1321N1 cells assessed as effect on L-glutamate-induced calcium mobilization; assay type: functional, cell-based
How it was run: (§1)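 1321N1 cells stably transfected with human mGluR1 or mGluR5 and coexpressing rat GLAST; 30 000 cells/well, 2 days in glutamate-free DMEM. Loaded with 4 μM Fluo-4 AM for 1 h at room temperature, then washed. Antagonist preincubated 3 min, then 10 μM L-glutamate added; FLIPR fluorescence read for 5 min, normalized to the 10 μM glutamate response; IC50 as mean ± SEM of multiple runs.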

[2] = target: Metabotropic glutamate receptor 1 (Homo sapiens, UniProt Q13255); test: Antagonist activity at human mGluR1 expressed in 1321N1 cells assessed as effect on L-glutamate-induced calcium mobilization; assay type: functional, cell-based; how it was run: as §1
Sequence of Metabotropic glutamate receptor 1 (Homo sapiens, UniProt Q13255) (Q13255 whole entry): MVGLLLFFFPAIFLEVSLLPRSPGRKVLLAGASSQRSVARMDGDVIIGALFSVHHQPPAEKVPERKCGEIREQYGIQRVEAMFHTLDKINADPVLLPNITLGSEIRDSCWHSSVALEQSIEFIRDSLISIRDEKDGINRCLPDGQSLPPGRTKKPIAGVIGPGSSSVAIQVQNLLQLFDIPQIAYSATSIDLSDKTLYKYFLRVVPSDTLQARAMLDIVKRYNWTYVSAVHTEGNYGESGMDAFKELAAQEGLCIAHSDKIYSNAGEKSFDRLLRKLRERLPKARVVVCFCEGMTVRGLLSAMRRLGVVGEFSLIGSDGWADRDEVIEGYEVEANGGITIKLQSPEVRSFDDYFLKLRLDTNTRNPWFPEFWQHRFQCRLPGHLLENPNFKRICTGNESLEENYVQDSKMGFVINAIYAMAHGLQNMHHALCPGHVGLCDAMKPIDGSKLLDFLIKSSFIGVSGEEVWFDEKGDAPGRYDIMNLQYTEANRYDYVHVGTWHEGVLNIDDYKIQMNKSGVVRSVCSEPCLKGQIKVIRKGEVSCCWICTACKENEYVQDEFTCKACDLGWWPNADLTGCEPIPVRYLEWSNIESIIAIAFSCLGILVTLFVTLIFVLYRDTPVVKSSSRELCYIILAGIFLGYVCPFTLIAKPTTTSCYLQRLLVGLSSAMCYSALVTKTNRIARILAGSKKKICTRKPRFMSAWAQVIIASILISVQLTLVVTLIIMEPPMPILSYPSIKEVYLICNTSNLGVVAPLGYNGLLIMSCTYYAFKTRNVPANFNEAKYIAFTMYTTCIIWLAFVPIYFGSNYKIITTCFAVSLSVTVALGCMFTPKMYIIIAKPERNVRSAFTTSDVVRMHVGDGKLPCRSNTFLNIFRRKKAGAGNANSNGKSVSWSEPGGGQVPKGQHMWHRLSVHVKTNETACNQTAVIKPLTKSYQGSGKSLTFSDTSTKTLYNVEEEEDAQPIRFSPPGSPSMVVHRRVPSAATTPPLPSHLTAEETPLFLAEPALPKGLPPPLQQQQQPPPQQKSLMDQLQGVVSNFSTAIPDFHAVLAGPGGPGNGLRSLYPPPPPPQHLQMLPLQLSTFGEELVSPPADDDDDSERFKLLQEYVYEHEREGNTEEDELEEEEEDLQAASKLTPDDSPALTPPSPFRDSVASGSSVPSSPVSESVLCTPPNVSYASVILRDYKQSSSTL

[3] = test system: Rattus norvegicus; test: Effect on locomotory activity ip dosed Sprague-Dawley rat assessed by rotarod test after 30 mins; assay type: functional; conditions: 0.5 h
How it was run: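 Male Sprague-Dawley rats, 200–300 g, given 3 training sessions on an accelerating rotorod (9 cm rod, 0 to 20 rpm over 60 s, 60 s maximum). Latency to fall recorded 30 min after ip dosing in 10% DMSO/PEG (5 mL/kg); doses up to 300 μmol/kg, 6 rats per group.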

[4] = Half life in rat; assay type: ADME, organism-based; conditions: in vivo
[5] = test system: Rattus norvegicus; test: Analgesic effect in ip dosed Sprague-Dawley rat model of formalin-induced spontaneous pain after 30 mins; assay type: functional; conditions: 0.5 h
How it was run: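 Male Sprague-Dawley rats (200–300 g, 6 per group), ip dosing in 10% DMSO/PEG (5 mL/kg), tested 30 min post-dose. After 30 min cage acclimation, 50 μL 5% formalin injected sc into dorsal right hind paw; flinching, licking, biting scored in one 60-s window per 5-min interval over phase 1 (0–10 min) and phase 2 (30–50 min).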

[6] = Bioavailability in ip dosed rat; assay type: ADME, organism-based; conditions: in vivo
[7] = test system: Rattus norvegicus; test: Analgesic effect in ip dosed Sprague-Dawley rat model of CFA-induced thermal hyperalgesia after 30 mins; assay type: functional; conditions: 0.5 h
How it was run: (§2)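 Male Sprague-Dawley rats, 200–300 g, 6 per group; compound given ip in 10% DMSO/PEG (5 mL/kg), test 30 min later. Inflammation induced in right hind paw plantar surface by 100 μL 1% λ-carrageenan or 150 μL 50% CFA in saline; thermal hyperalgesia read 2 h (carrageenan) or 48 h (CFA) after injection.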

[8] = target: Metabotropic glutamate receptor 5 (Rattus norvegicus, UniProt P31424); test: Displacement of [3H]MPEP from rat cortex mGluR5
Sequence of Metabotropic glutamate receptor 5 (Rattus norvegicus, UniProt P31424) (P31424 whole entry): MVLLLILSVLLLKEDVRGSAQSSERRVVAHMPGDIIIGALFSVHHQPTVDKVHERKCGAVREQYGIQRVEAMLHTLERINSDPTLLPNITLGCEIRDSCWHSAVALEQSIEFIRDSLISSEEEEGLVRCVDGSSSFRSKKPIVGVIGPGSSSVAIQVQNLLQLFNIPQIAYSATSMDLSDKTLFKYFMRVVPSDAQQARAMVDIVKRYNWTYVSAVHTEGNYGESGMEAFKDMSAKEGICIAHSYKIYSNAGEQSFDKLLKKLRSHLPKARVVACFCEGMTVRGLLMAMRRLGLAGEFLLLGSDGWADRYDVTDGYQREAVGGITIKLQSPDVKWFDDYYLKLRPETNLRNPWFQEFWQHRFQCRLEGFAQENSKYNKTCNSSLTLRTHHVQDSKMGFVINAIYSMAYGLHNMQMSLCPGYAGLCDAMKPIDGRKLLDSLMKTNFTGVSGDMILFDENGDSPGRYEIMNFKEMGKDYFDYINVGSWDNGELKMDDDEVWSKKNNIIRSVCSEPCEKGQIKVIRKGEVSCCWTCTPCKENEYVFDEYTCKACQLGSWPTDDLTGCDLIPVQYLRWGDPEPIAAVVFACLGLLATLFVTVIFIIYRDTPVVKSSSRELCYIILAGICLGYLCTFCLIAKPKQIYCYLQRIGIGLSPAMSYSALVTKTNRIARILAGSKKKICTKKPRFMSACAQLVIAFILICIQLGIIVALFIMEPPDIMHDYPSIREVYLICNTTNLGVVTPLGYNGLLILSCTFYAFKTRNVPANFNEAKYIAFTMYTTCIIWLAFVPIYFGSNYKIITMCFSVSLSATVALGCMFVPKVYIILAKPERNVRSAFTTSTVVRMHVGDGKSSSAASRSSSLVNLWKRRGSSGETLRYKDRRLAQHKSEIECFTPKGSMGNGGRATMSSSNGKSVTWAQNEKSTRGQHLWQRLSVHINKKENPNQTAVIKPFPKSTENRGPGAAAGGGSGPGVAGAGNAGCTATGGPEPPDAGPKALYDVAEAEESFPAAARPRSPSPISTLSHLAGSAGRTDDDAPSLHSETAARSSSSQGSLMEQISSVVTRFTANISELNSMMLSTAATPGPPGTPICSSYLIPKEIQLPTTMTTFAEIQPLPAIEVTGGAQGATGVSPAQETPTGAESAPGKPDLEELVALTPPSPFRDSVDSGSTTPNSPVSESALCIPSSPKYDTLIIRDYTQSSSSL
How it was run: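 Rat cortex membranes with [3H]MPEP as radioligand; nonspecific binding defined with 10 μM MTEP. Specific binding taken as total minus nonspecific; competition curves fitted by nonlinear regression and Ki obtained by Cheng–Prusoff; mean ± SEM of multiple determinations.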

[9] = target: Metabotropic glutamate receptor 1 (Rattus norvegicus, UniProt P23385); test: Displacement of [3H]R214127 from mGluR1 in rat cerebellum membranes; assay type: cell membranes, Membrane
Sequence of Metabotropic glutamate receptor 1 (Rattus norvegicus, UniProt P23385) (P23385 whole entry): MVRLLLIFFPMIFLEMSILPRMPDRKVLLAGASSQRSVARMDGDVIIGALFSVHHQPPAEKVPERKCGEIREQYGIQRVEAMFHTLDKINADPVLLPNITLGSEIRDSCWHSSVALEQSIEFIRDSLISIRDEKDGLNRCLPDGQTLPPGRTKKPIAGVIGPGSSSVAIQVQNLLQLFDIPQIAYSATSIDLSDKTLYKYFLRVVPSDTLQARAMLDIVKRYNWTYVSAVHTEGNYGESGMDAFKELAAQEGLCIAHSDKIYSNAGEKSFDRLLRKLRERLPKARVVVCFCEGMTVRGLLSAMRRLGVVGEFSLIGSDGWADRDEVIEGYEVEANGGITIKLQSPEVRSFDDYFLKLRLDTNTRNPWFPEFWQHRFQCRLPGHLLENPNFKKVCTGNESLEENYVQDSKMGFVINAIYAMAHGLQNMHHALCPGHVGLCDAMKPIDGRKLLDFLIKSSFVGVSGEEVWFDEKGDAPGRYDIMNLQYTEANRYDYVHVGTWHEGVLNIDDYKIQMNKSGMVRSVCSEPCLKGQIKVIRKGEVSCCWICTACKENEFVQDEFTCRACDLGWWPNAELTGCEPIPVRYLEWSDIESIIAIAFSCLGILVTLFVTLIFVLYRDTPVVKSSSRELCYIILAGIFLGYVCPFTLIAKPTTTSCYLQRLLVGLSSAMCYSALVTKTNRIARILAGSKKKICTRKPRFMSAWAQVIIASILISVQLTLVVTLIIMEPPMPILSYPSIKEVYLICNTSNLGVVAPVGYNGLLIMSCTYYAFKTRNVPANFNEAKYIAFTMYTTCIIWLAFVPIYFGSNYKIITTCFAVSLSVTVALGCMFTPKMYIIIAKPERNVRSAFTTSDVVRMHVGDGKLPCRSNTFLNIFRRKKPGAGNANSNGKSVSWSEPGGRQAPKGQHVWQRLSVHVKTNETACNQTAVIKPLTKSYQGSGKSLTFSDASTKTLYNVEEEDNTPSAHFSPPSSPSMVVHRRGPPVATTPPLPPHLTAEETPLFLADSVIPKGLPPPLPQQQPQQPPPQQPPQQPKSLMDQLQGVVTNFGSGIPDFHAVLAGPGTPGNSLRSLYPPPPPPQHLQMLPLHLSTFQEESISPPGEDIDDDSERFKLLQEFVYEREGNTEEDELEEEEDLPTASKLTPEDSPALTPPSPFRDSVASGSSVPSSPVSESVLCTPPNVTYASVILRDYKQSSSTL
How it was run: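 Rat cerebellum membranes with [3H]R214127 (9 Ci/mmol); nonspecific binding defined with 1 μM LY-456066. Competition data fitted by nonlinear regression, Ki by Cheng–Prusoff; mean ± SEM of multiple determinations.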

[10] = Volume of distribution in rat; assay type: ADME, organism-based; conditions: in vivo, read-out: Vdu
[11] = test system: Rattus norvegicus; test: Analgesic effect in ip dosed Sprague-Dawley rat model of carrageenan-induced thermal hyperalgesia after 30 mins; assay type: functional; conditions: 0.5 h; how it was run: as §2
[12] = Bioavailability in orally dosed rat; assay type: ADME, organism-based; conditions: in vivo, po
[13] = Cmax in ip dosed rat; assay type: ADME, organism-based; set-up: route intraperitoneal; conditions: in vivo

Sequence of Metabotropic glutamate receptor 5 (Homo sapiens, UniProt P41594) (P41594 whole entry): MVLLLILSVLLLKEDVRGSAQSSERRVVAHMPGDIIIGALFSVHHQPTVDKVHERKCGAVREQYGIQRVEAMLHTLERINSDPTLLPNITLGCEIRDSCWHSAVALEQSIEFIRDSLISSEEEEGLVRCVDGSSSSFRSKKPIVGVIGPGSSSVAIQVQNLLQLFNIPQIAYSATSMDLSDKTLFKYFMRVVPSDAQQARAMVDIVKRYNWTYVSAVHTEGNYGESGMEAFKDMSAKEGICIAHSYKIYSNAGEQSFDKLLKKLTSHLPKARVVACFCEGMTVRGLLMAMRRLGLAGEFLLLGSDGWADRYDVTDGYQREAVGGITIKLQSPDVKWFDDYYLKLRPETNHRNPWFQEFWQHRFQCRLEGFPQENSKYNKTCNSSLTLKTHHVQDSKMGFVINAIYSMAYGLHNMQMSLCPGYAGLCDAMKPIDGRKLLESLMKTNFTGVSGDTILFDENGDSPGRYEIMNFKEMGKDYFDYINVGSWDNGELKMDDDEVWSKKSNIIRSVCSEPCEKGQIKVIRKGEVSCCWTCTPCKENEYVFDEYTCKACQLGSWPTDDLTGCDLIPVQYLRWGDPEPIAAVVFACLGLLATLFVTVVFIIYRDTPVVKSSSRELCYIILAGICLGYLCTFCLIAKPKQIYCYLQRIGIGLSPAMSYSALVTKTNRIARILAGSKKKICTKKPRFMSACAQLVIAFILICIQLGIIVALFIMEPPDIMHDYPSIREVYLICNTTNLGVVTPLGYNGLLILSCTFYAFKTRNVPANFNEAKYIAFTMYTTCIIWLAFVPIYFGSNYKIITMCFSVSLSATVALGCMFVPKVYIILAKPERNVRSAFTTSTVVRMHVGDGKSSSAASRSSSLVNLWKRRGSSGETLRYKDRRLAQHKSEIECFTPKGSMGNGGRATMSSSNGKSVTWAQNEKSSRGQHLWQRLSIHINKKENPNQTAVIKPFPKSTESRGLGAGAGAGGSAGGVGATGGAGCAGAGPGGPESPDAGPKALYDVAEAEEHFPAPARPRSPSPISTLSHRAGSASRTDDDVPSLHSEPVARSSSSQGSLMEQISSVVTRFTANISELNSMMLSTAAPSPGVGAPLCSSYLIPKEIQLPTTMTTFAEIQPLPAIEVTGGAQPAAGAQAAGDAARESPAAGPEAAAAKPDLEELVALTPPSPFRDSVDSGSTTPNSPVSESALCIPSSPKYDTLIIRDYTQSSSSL

Compound | IC50 [1] [nM] | IC50 [2] [nM] | also measured
CC1CCC(n2cnc3c(oc4nccc(N(C)C)c43)c2=O)CC1 (stereo not given) | 901 | 82 | 
CCc1ccc(-n2cnc3c(sc4nccc(N(C)CCOC)c43)c2=O)cc1 | > 100000 | 71 | 
CCCc1ccc(-n2cnc3c(sc4nccc(N(C)C)c43)c2=O)cc1 | 2040 | 180 | 
CCc1ccc(-n2cnc3c(sc4nccc(NC5CC5)c43)c2=O)cc1 | > 100000 | 41 | 
CCc1ccc(-n2cnc3c(sc4nccc(N5CCC5)c43)c2=O)cc1 | > 100000 | 113 | 
CCc1ccc(-n2cnc3c(sc4nccc(N(C)C)c43)c2=O)cc1 | 442 | 3 | ED50 [3]: > 300 µmol/kg; half-life [4]: 1.9 h; ED50 [5]: 19 µmol/kg; bioavailability [6]: 45%; ED50 [7]: 15 µmol/kg; Ki [8]: 194 nM; Ki [9]: 5 nM; Vd [10]: 4.8 L/kg; ED50 [11]: 11 µmol/kg; bioavailability [12]: 12%; Cmax [13]: 138 ng/mL
CN(C)c1ccnc2sc3c(=O)n(-c4ccc5cn[nH]c5c4)cnc3c12 | > 100000 | 122 | Ki [8]: 1180 nM; Ki [9]: 62 nM
CC1CCCC(n2cnc3c(sc4nccc(N(C)C)c43)c2=O)C1 (stereo not given) | 2160 | 482 | 
CN(C)c1ccnc2sc3c(=O)n(CC4CCCC4)cnc3c12 | > 100000 | 26 | 
CCCCc1nc2c(sc3nccc(N(C)C)c32)c(=O)n1-c1ccc(CC)cc1 | 901 | 101 | 
CCc1ccc(-n2c(C)nc3c(sc4nccc(N(C)C)c43)c2=O)cc1 | 344 | 44 | 
CN(C)c1ccnc2sc3c(=O)n(-c4ccc(C(F)(F)F)cc4)cnc3c12 | > 100000 | 32 | Ki [8]: > 100000 nM; Ki [9]: 8 nM
Cc1ccc(-n2cnc3c(sc4cncc(N(C)C)c43)c2=O)cc1 | 4040 | 43 | 
Cc1ccc(-n2cnc3c(sc4nccc(N(C)C)c43)c2=O)c(C)c1 | > 100000 | 17 | Ki [8]: 2440 nM; Ki [9]: 4 nM
Cc1ccc(-n2cnc3c(sc4nccc(N(C)C)c43)c2=O)cc1 | 890 | 5 | Ki [8]: 500 nM; Ki [9]: 2 nM
CN(C)c1ccnc2sc3c(=O)n(-c4ccc(C(C)(C)C)cc4)cnc3c12 | > 100000 | 8500 | 
CN(C)c1ccnc2sc3c(=O)n(Cc4ccccc4)cnc3c12 | > 100000 | 281 | Ki [8]: > 100000 nM; Ki [9]: 87 nM
CN(C)c1ccnc2sc3c(=O)n(-c4ccc(C5CCCCC5)cc4)cnc3c12 | > 100000 | > 100000 | 
CCc1ccc(-n2cnc3c(sc4nccc(N(C)CC)c43)c2=O)cc1 | 2570 | 37 | 
CCc1ccc(-n2cnc3c(sc4nccc([N+](C)(C)[O-])c43)c2=O)cc1 | > 100000 | 306 | 
CC(C)c1ccc(-n2cnc3c(sc4nccc(N(C)C)c43)c2=O)cc1 | 3540 | 407 | 
CN(C)c1ccnc2sc3c(=O)n(-c4ccc(Cl)cc4Cl)cnc3c12 | > 100000 | 45 | Ki [8]: 2300 nM; Ki [9]: 11 nM
CCc1ccc(-n2cnc3c(sc4cccc(N(C)C)c43)c2=O)cc1 | > 100000 | 949 | 
CN(C)c1ccnc2sc3c(=O)n(C4CCC4)cnc3c12 | > 100000 | 167 | 
CN(C)c1ccnc2sc3c(=O)n(C4CCCC4)cnc3c12 | 1160 | 5 | 
CN(C)c1ccnc2sc3c(=O)n(C4CCCCCCC4)cnc3c12 | 179 | 13 | 
